Source: ChEMBL document CHEMBL4011643, “Triaryl Benzimidazoles as a New Class of Antibacterial Agents against Resistant Pathogenic Microorganisms” (J Med Chem, 2017)
Values after ≈ are worked out from the molar mass of the structure shown.

Assays:
[1] = Stabilization of FAM/TAMRA-labeled AT-rich DNA duplex (unknown origin) assessed as change in melting temperature at 5 uM by FRET-based assay
Method in brief: (§1)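 FRET melting of a FAM/TAMRA-labelled AT-rich oligonucleotide, 400 nM working solution in 50 mM potassium, 50 mM cacodylate, pH 7.4. DNA was annealed at 85 °C for 6 min, then held at 25 °C for 5 h, and mixed 1:1 with sample. Fluorescence was read every 0.5 °C from 30 to 100 °C, with a 30 s hold per step. ΔTm is measured against the blank, in triplicate.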

[2] = Stabilization of FAM/TAMRA-labeled AT-rich DNA duplex (unknown origin) assessed as change in melting temperature at 1 uM by FRET-based assay; method in brief: as §1
[3] = test system: Enterococcus faecalis; experiment: Antibacterial activity against vancomycin-resistant Enterococcus faecalis NCTC 12201 after 20 hrs by broth microdilution method; assay type: functional; conditions: NCTC 12201, 20 h
Method in brief: (§2)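 Broth microdilution in Tryptic Soy Broth; growth read as OD600 after 20 h. MIC taken as the lowest drug concentration giving OD600 below 0.1. Run in triplicate.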

[4] = test system: Staphylococcus aureus; experiment: Antibacterial activity against methicillin-resistant Staphylococcus aureus EMRSA-15 after 20 hrs by broth microdilution method; assay type: functional; conditions: EMRSA-15, 20 h; method in brief: as §2
[5] = test system: Klebsiella pneumoniae; experiment: Antibacterial activity against Klebsiella pneumoniae NCTC 13368 after 20 hrs by broth microdilution method; assay type: functional; conditions: NCTC 13368, 20 h
Method in brief: (§3)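 Broth microdilution in Tryptic Soy Broth, done in triplicate. Growth was read as OD600 after 20 h. MIC is the lowest drug concentration giving OD600 below 0.1.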

[6] = test system: Acinetobacter baumannii; experiment: Antibacterial activity against Acinetobacter baumannii ATCC 17978 after 20 hrs in the presence of PMBN by broth microdilution method; assay type: functional; conditions: ATCC 17978, 20 h; method in brief: as §3
[7] = test system: Pseudomonas aeruginosa; experiment: Antibacterial activity against Pseudomonas aeruginosa PAO1 after 20 hrs in the presence of Pa-beta-N and magnesium ions by broth microdilution method; assay type: functional; conditions: PAO1, 20 h; method in brief: as §3
[8] = test system: Klebsiella pneumoniae; experiment: Antibacterial activity against Klebsiella pneumoniae M6 after 20 hrs in the presence of Pa-beta-N and magnesium ions by broth microdilution method; assay type: functional; conditions: M6, 20 h; method in brief: as §3
[9] = test system: Enterococcus faecalis; experiment: Antibacterial activity against vancomycin-sensitive Enterococcus faecalis NCTC 775 after 20 hrs by broth microdilution method; assay type: functional; conditions: NCTC 775, 20 h; method in brief: as §3
[10] = test system: Pseudomonas aeruginosa; experiment: Antibacterial activity against Pseudomonas aeruginosa NCTC 13437 after 20 hrs by broth microdilution method; assay type: functional; conditions: NCTC 13437, 20 h; method in brief: as §3
[11] = test system: Pseudomonas aeruginosa; experiment: Antibacterial activity against Pseudomonas aeruginosa PAO1 after 20 hrs by broth microdilution method; assay type: functional; conditions: PAO1, 20 h; method in brief: as §3
[12] = test system: Pseudomonas aeruginosa; experiment: Antibacterial activity against Pseudomonas aeruginosa NCTC 13437 after 20 hrs in the presence of Pa-beta-N and magnesium ions by broth microdilution method; assay type: functional; conditions: NCTC 13437, 20 h; method in brief: as §3
[13] = test system: Enterococcus faecium; experiment: Antibacterial activity against vancomycin-resistant Enterococcus faecium NCTC 12204 after 20 hrs by broth microdilution method; assay type: functional; conditions: NCTC 12204, 20 h; method in brief: as §2
[14] = test system: Acinetobacter baumannii; experiment: Antibacterial activity against Acinetobacter baumannii AYE after 20 hrs in the presence of Pa-beta-N and magnesium ions by broth microdilution method; assay type: functional; method in brief: as §3
[15] = test system: Klebsiella pneumoniae; experiment: Antibacterial activity against Klebsiella pneumoniae NCTC 13368 after 20 hrs in the presence of PMBN by broth microdilution method; assay type: functional; conditions: NCTC 13368, 20 h; method in brief: as §3
[16] = test system: Pseudomonas aeruginosa; experiment: Antibacterial activity against Pseudomonas aeruginosa PAO1 after 20 hrs in the presence of PMBN by broth microdilution method; assay type: functional; conditions: PAO1, 20 h; method in brief: as §3
[17] = test system: Acinetobacter baumannii; experiment: Antibacterial activity against Acinetobacter baumannii AYE after 20 hrs in the presence of PMBN by broth microdilution method; assay type: functional; method in brief: as §3
[18] = test system: Klebsiella pneumoniae; experiment: Antibacterial activity against Klebsiella pneumoniae M6 after 20 hrs by broth microdilution method; assay type: functional; conditions: M6, 20 h; method in brief: as §3
[19] = test system: Acinetobacter baumannii; experiment: Antibacterial activity against Acinetobacter baumannii ATCC 17978 after 20 hrs in the presence of Pa-beta-N and magnesium ions by broth microdilution method; assay type: functional; conditions: ATCC 17978, 20 h; method in brief: as §3
[20] = test system: Klebsiella pneumoniae; experiment: Antibacterial activity against Klebsiella pneumoniae M6 after 20 hrs in the presence of PMBN by broth microdilution method; assay type: functional; conditions: M6, 20 h; method in brief: as §3
[21] = test system: Pseudomonas aeruginosa; experiment: Antibacterial activity against Pseudomonas aeruginosa NCTC 13437 after 20 hrs in the presence of PMBN by broth microdilution method; assay type: functional; conditions: NCTC 13437, 20 h; method in brief: as §3
[22] = Cytotoxicity against human HeLa cells assessed as cell viability at 25 uM after 24 hrs by MTT assay; assay type: cell-based; conditions: read-out: Activity
Method in brief: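 HeLa cells, 10000 per well, were grown at 37 °C in 5% CO2 and allowed to settle for 24 h. Compound was then added in triplicate for 24 h of continuous exposure. Viability was read by MTT colorimetry, with absorbance at 570 nm.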

[23] = test system: Acinetobacter baumannii; experiment: Antibacterial activity against Acinetobacter baumannii AYE after 20 hrs by broth microdilution method; assay type: functional; method in brief: as §3
[24] = test system: Staphylococcus aureus; experiment: Antibacterial activity against methicillin-sensitive Staphylococcus aureus ATCC 9144 after 20 hrs by broth microdilution method; assay type: functional; conditions: ATCC 9144, 20 h; method in brief: as §3
[25] = test system: Acinetobacter baumannii; experiment: Antibacterial activity against Acinetobacter baumannii ATCC 17978 after 20 hrs by broth microdilution method; assay type: functional; conditions: ATCC 17978, 20 h; method in brief: as §3
[26] = test system: Staphylococcus aureus; experiment: Antibacterial activity against methicillin-resistant Staphylococcus aureus MRSA252 after 20 hrs by broth microdilution method; assay type: functional; conditions: MRSA252, 20 h; method in brief: as §2
[27] = test system: Klebsiella pneumoniae; experiment: Antibacterial activity against Klebsiella pneumoniae NCTC 13368 after 20 hrs in the presence of Pa-beta-N and magnesium ions by broth microdilution method; assay type: functional; conditions: NCTC 13368, 20 h; method in brief: as §3

SMILES: Cn1cc(NC(=O)c2cc(NC(=O)CN=C(N)N)cn2C)cc1C(=O)NCCC(=N)N [NETROPSIN]
- deltaTm [1]: 22.2 °C
- deltaTm [2]: 16.5 °C

SMILES: CCN(CC)CCCNC(=O)c1ccc2c(c1)nc(C)n2-c1ccc(-c2cccc(NC(=O)c3ccc4nc(C)[nH]c4c3)c2)cn1
- MIC [3]: > 128 µg/mL
- MIC [4]: > 128 µg/mL

SMILES: Cc1nc2cc(C(=O)NCCCN(C)C)ccc2n1-c1ccc(Br)cn1
- MIC [3]: > 128 µg/mL
- MIC [4]: > 128 µg/mL

SMILES: Cc1nc2cc(C(=O)NCCCN(C)C)ccc2n1-c1ccc(-c2cccc(N)c2)cn1
- MIC [3]: > 128 µg/mL
- MIC [4]: > 128 µg/mL

SMILES: Cc1nc2ccc(C(=O)Nc3cccc(-c4ccc(-n5c(C)nc6cc(C(=O)NCCCN7CCN(C)CC7)ccc65)nc4)c3)cc2[nH]1
- MIC [3]: 64 µg/mL (≈ 99.7 µM)
- MIC [5]: > 32 µg/mL
- MIC [6]: > 32 µg/mL
- MIC [4]: > 128 µg/mL
- MIC [7]: > 32 µg/mL
- MIC [8]: > 32 µg/mL
- MIC [9]: > 128 µg/mL
- MIC [10]: > 32 µg/mL
- MIC [11]: > 32 µg/mL
- MIC [12]: > 32 µg/mL
- MIC [13]: > 128 µg/mL
- MIC [14]: > 32 µg/mL
- MIC [15]: > 32 µg/mL
- MIC [16]: > 32 µg/mL
- MIC [17]: > 32 µg/mL
- MIC [18]: > 32 µg/mL
- MIC [19]: > 32 µg/mL
- MIC [20]: > 32 µg/mL
- MIC [21]: > 32 µg/mL
- viability at 24 h, 25 µM [22]: > 98%
- MIC [23]: > 32 µg/mL
- MIC [24]: 16 µg/mL (≈ 24.9 µM)
- MIC [25]: > 32 µg/mL
- MIC [26]: > 32 µg/mL
- MIC [27]: > 32 µg/mL

SMILES: CN[C@H](CC(C)C)C(=O)N[C@H]1C(=O)N[C@@H](CC(N)=O)C(=O)N[C@H]2C(=O)N[C@H]3C(=O)N[C@H](C(=O)N[C@H](C(=O)O)c4cc(O)cc(O)c4-c4cc3ccc4O)[C@H](O)c3ccc(c(Cl)c3)Oc3cc2cc(c3O[C@@H]2O[C@H](CO)[C@@H](O)[C@H](O)[C@H]2O[C@H]2C[C@](C)(N)[C@H](O)[C@H](C)O2)Oc2ccc(cc2Cl)[C@H]1O [VANCOMYCIN]
- MIC [3]: > 128 µg/mL
- MIC [9]: 1 µg/mL (≈ 0.69 µM)
- MIC [13]: > 128 µg/mL

SMILES: COC(=O)c1ccc2c(c1)nc(C)n2-c1ccc(-c2cccc(NC(=O)c3ccc4nc(CCCN(C)C)[nH]c4c3)c2)cn1
- MIC [3]: > 128 µg/mL
- MIC [4]: > 128 µg/mL
